According to ChEMBL document CHEMBL1667850, “Indol-2-yl ethanones as novel indoleamine 2,3-dioxygenase (IDO) inhibitors” (Bioorg Med Chem, 2011):
Activity calls are given as the source filed them. The calls are words filed in the database; no cut-off is given here.

Assays:
[1] = target: Indoleamine 2,3-dioxygenase 1 (Mus musculus) (UniProt P28776); assay: Inhibition of mouse IDO expressed in mouse P815B cells assessed as tryptophan degradation at 20 uM; format: cell-based
Procedure, shortened: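 2×10^5 cells per well incubated overnight at 37 °C in HBSS with 80 μM L-Trp and 20 μM compound. Supernatant was acetonitrile-precipitated and analysed by HPLC for Trp (280 nm) and kynurenine (360 nm). Percent inhibition of Trp degradation and kynurenine production was calculated relative to maximal activity.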

[2] = target: T1, Indoleamine 2,3-dioxygenase 1 (Homo sapiens, UniProt P14902); assay: Inhibition of human IDO activity by spectrophotometry
Target sequence in this assay (P14902 whole entry): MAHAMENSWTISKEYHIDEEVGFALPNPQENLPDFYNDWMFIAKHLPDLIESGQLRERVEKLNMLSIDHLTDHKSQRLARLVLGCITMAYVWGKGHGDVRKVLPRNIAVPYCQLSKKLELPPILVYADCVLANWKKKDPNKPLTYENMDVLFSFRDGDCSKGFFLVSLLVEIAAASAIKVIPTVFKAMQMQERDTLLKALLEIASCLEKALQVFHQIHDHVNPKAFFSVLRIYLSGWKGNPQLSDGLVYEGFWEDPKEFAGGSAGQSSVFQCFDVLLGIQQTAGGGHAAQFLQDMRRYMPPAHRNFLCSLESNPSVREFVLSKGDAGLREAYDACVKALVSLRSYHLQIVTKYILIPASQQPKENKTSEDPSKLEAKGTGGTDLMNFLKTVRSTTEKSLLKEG

[3] = target: T1, Indoleamine 2,3-dioxygenase 1; assay: Inhibition of human IDO activity at 100 uM by spectrophotometry
Procedure, shortened: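 Recombinant N-His-tagged human IDO (Ala2–Gly403), expressed in E. coli BL21 AI and Ni-IMAC purified, 0.375 μg per well. Reaction in 50 mM phosphate pH 6.5 with 5 μM methylene blue, 40 mM ascorbate and 100 μM L-Trp, 60 min at room temperature. Stopped with 1 mM H2O2; change in OD320 read against a pre-enzyme baseline.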
Target sequence in this assay (P14902 whole entry, looked up): as the sequence (P14902 whole entry) above

[4] = target: T1, Indoleamine 2,3-dioxygenase 1; assay: Inhibition of IDO
Target sequence in this assay (P14902 whole entry): as above

[5] = Cytotoxicity against mouse P815B cells at 20 uM by MTT assay; format: cell-based
Procedure, shortened: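 MTT viability on the cells left in wells after the 20 μM overnight IDO assay in HBSS at 37 °C. Culture medium (Iscove, 10% FCS, amino acids) and MTT were added for 3–4 h at 37 °C. Formazan was dissolved in SDS/DMF overnight at 37 °C and read at 570/650 nm.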

Sequence of Indoleamine 2,3-dioxygenase 1 (Mus musculus) (P28776 whole entry, looked up): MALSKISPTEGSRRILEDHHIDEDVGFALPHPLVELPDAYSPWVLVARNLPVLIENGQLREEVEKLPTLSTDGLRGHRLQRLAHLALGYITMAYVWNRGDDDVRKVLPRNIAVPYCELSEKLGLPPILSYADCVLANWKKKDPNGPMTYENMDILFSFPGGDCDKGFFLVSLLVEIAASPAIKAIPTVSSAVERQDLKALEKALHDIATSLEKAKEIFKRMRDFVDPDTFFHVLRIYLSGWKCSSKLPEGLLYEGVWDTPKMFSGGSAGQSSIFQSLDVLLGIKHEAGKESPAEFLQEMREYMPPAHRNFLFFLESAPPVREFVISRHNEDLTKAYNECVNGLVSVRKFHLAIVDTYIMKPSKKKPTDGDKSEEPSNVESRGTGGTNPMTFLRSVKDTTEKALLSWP

| inhibition [1] | IC50 ([2]; read-out: IC50) [µM] | Structure (SMILES) | further results |
| --- | --- | --- | --- |
| inactive | 141 | CC(C(=O)c1cc2ccccc2[nH]1)c1cccnc1 (stereo not given) | – |
| inactive | – | O=C(Cc1cccnc1)c1[nH]c2ccccc2c1Br | IC50 [2]: Not Active |
| 24% | 36 | O=C(Cc1cccnc1)c1cc2cc(F)ccc2[nH]1 | – |
| inactive | – | c1cncc(CCc2cc3ccccc3[nH]2)c1 | IC50 [2]: Not Active |
| 25% | – | O/N=C(/Cc1cccnc1)c1cc2ccccc2[nH]1 | inhibition [3]: 19.4% |
| inactive | 18 | O=C(Cc1cccnc1)c1cc2cc(Br)ccc2[nH]1 | – |
| 21% | 87 | Cc1ccc2[nH]c(C(=O)Cc3cccnc3)cc2c1 | – |
| 24% | 24.6 | O=C(Cc1cccnc1)c1cc2cc(Cl)ccc2[nH]1 | – |
| inactive | 37 | O=C(Cc1cccnc1)c1cc2cc(O)ccc2[nH]1 | – |
| inactive | – | OC(Cc1cccnc1)c1cc2ccccc2[nH]1 (stereo not given) | IC50 [2]: Not Active |
| inactive | 29 | O=C(Cc1ccccc1)c1cc2ccccc2[nH]1 | – |
| inactive | 43 | O=C(Cc1cccnc1)c1cc2ccc(F)cc2[nH]1 | – |
| inactive | 94 | O=C(Nc1cccnc1)c1cc2ccccc2[nH]1 | – |
| inactive | – | O=C(Cc1ccncc1)c1cc2ccccc2[nH]1 | IC50 [2]: Not Active |
| 13% | 65 | O=C(Cc1cccnc1)c1cc2ccccc2[nH]1 | – |
| inactive | 83 | O=C(Cc1cccnc1)c1cc2c(O)cccc2[nH]1 | – |

Further lines, the compound ahead of its results:

| Structure (SMILES) | inhibition [1] | IC50 ([2]; read-out: IC50) [µM] | further results |
| --- | --- | --- | --- |
| COc1cccc2[nH]c(C(=O)Cc3cccnc3)cc12 | inactive | 58 | – |
| O=C(Cc1cccnc1)c1cc2cc(-c3ccccc3)ccc2[nH]1 | inactive | 96 | – |
| O=C(Cc1cccnc1)c1cc2c(F)cccc2[nH]1 | 12% | 153 | – |
| O=C(Cc1ccccn1)c1cc2ccccc2[nH]1 | 10% | 37 | – |
| O=C(Cc1cccnc1)c1cc2cc(OC(F)(F)F)ccc2[nH]1 | 12% | 13.1 | – |
| COc1ccc2[nH]c(C(=O)Cc3cccnc3)cc2c1 | – | 49 | – |
| O=C(Cc1cnccn1)c1cc2ccccc2[nH]1 | inactive | 26.2 | – |
| O=C(Cc1cccnc1)c1cc2cc([N+](=O)[O-])ccc2[nH]1 | inactive | – | IC50 [2]: Not Active |
| c1ccc2c(c1)[nH]c1cnccc12 [NORHARMANE] | – | – | Ki [4]: 120 µM |
| COc1cc(OC)c2cc(C(=O)Cc3cccnc3)[nH]c2c1 | – | 45 | Activity [5]: Toxic |
| COc1ccc2[nH]c(C(=O)Cc3cccnc3)cc2c1O | 11% | 63 | – |
| COc1ccc2[nH]c(C(=O)Cc3cccnc3)cc2c1OCc1ccccc1 | inactive | – | IC50 [2]: Not Active |
| Cn1c(C(=O)Cc2cccnc2)cc2ccccc21 | inactive | 34 | – |
| O=C(Cc1cccnc1)c1cc2c(Cl)cc(Cl)cc2[nH]1 | inactive | 139 | – |
| COc1cccc2cc(C(=O)Cc3cccnc3)[nH]c12 | 6% | 82 | – |
